ChEMBL document CHEMBL1127338, “Synthesis and antifungal activity of 1,3,2-benzodithiazole S-oxides” (J Med Chem, 1994)
Converted amounts (≈) assume the structure as drawn.

Tests used:
Candida albicans [1] = assay: Antifungal activity against Candida albicans 579A strain; assay type: functional
Outline: (§1)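 MIC determined by microtiter broth dilution in yeast nitrogen base with 0.05% glucose. Inoculum came from an overnight plate culture, at a final 5×10^4 cfu/mL. Plates were incubated at 35 °C for 24-48 h. MIC was taken as the lowest drug concentration completely inhibiting visible growth. 10231, 442 and 579A are clinical isolates; 38247 is a nonclinical amphotericin-resistant strain.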

Candida albicans [2] = assay: Antifungal activity against Candida albicans 10231 strain; assay type: functional; outline: as §1
Candida albicans [3] = assay: Antifungal activity against Candida albicans CCH442 strain; assay type: functional; outline: as §1
Candida albicans [4] = assay: Antifungal activity against Candida albicans 38247 strain; assay type: functional; outline: as §1
Rattus norvegicus [5] = assay: plasma concentration of total radio activity 30 minutes after intravenous administration in rats; assay type: ADME, organism-based; conditions: in vivo, 0.5 h
Outline: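 Rats given a single 5 mg/kg iv dose of 14C-labelled compound (~15 μCi each) in ethanol/propylene glycol/saline (20:35:45). At 30 min, one male and two female rats were anesthetized with CO2 and bled by cardiac puncture. Plasma was separated from heparinized blood by centrifugation at 4 °C for 15 min. Duplicate aliquots were counted by liquid scintillation with quench correction.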

Rattus norvegicus [6] = assay: % of the total radioactive dose of compound present in the 0-24 hour urine after a single 5 mg/kg dose administered intravenously in rats; assay type: ADME, organism-based; set-up: dose 5 mg/kg, route intravenous; conditions: in vivo, iv
Outline: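 14C-benzylic-labelled compound mixed with unlabelled material, given once iv at 5 mg/kg (~15 μCi per rat) as a 5 mg/mL solution in ethanol/propylene glycol/saline (20:35:45). Urine and feces collected daily for 3 days from two rats. Duplicate urine aliquots counted by liquid scintillation with quench correction. Fecal homogenates oxidized to 14CO2 before counting.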

Compound	MIC (Candida albicans [1]) [µg/mL]	MIC (Candida albicans [2]) [µg/mL]	MIC (Candida albicans [3]) [µg/mL]	MIC (Candida albicans [4]) [µg/mL]	Plasma concentration (Rattus norvegicus [5]) [ug equiv ml-1]	Excretion (Rattus norvegicus [6]) [%]
[O-][S+]1c2ccccc2SN1CCc1ccncc1 (stereo not drawn)	100 (≈ 362 µM)	100 (≈ 362 µM)	100 (≈ 362 µM)	100 (≈ 362 µM)		
Cc1ccc(C)c2c1SN(Cc1ccccc1)[S+]2[O-] (stereo not drawn)	3.12 (≈ 10.8 µM)	1.56 (≈ 5.39 µM)	3.12 (≈ 10.8 µM)	25 (≈ 86.4 µM)		
Cc1cccc2c1[S+]([O-])N(Cc1ccccc1)S2 (stereo not drawn)	0.78 (≈ 2.83 µM)	0.78 (≈ 2.83 µM)	1.56 (≈ 5.66 µM)	1.56 (≈ 5.66 µM)		
CCCCCCCC/C=C/CCCCCCCCN1Sc2ccccc2[S+]1[O-] (stereo not drawn)	100 (≈ 237 µM)	100 (≈ 237 µM)	> 100	> 100		
[O-][S+]1c2ccccc2SN1CC1CCCCC1 (stereo not drawn)	1.56 (≈ 5.83 µM)	1.56 (≈ 5.83 µM)	1.56 (≈ 5.83 µM)	3.12 (≈ 11.7 µM)		
[O-][S+]1c2ccccc2SN1Cc1c(F)cccc1F (stereo not drawn)	0.78 (≈ 2.62 µM)	0.78 (≈ 2.62 µM)	1.56 (≈ 5.25 µM)	1.56 (≈ 5.25 µM)		
c1ccc(CN2Sc3ccccc3S2)cc1	6.25 (≈ 25.5 µM)	6.25 (≈ 25.5 µM)	12.5 (≈ 50.9 µM)	25 (≈ 102 µM)		
[O-][S+]1c2c(F)c(F)c(F)c(F)c2SN1Cc1ccccc1 (stereo not drawn)	6.25 (≈ 18.8 µM)	6.25 (≈ 18.8 µM)	12.5 (≈ 37.5 µM)	12.5 (≈ 37.5 µM)		
[O-][S+]1c2ccccc2SN1c1ccc2c(c1)OCO2 (stereo not drawn)	25 (≈ 85.8 µM)	12.5 (≈ 42.9 µM)	25 (≈ 85.8 µM)	25 (≈ 85.8 µM)		
CCCN1Sc2ccccc2S1	3.12 (≈ 15.8 µM)	3.12 (≈ 15.8 µM)	12.5 (≈ 63.3 µM)	25 (≈ 127 µM)		
C[C@@H]1[C@H](O)[C@@H](C)/C=C/C=C/C=C/C=C/C=C/C=C/C=C/[C@H](O[C@@H]2O[C@H](C)[C@@H](O)[C@H](N)[C@@H]2O)C[C@@H]2O[C@](O)(C[C@@H](O)C[C@@H](O)[C@H](O)CC[C@@H](O)C[C@@H](O)CC(=O)O[C@H]1C)C[C@H](O)[C@H]2C(=O)O [AMPHOTERICIN B]	1.56 (≈ 1.69 µM)	1.56 (≈ 1.69 µM)	0.78 (≈ 0.844 µM)	25 (≈ 27.1 µM)		
CC(c1ccccc1)N1Sc2ccccc2[S+]1[O-] (stereo not drawn)	1.56 (≈ 5.66 µM)	1.56 (≈ 5.66 µM)	1.56 (≈ 5.66 µM)	3.12 (≈ 11.3 µM)		
[O-][S+]1c2c(F)c(F)c(N3CCOCC3)c(F)c2SN1Cc1ccccc1 (stereo not drawn)	25 (≈ 62.4 µM)	50 (≈ 125 µM)	50 (≈ 125 µM)	12.5 (≈ 31.2 µM)		
[O-][S+]1c2ccccc2SN1c1ccc(F)c(F)c1 (stereo not drawn)	100 (≈ 353 µM)	25 (≈ 88.2 µM)	25 (≈ 88.2 µM)	25 (≈ 88.2 µM)		
[O-][S+]1c2ccccc2SN1C12CC3CC(CC(C3)C1)C2 (stereo not drawn)	12.5 (≈ 40.9 µM)	6.25 (≈ 20.5 µM)	25 (≈ 81.8 µM)	50 (≈ 164 µM)		
CC(C)(C)CCN1Sc2ccccc2[S+]1[O-] (stereo not drawn)	3.12 (≈ 12.2 µM)	1.56 (≈ 6.11 µM)	1.56 (≈ 6.11 µM)			
[O-][S+]1c2ccccc2SN1Cc1ccc2ccccc2c1 (stereo not drawn)	3.12 (≈ 10 µM)	3.12 (≈ 10 µM)	6.25 (≈ 20.1 µM)	12.5 (≈ 40.1 µM)		
[O-][S+]1c2ccccc2SN1Cc1ccccc1 (stereo not drawn)					4.6	88
[O-][S+]1c2ccc(F)cc2SN1Cc1ccccc1 (stereo not drawn)	0.78 (≈ 2.79 µM)	0.78 (≈ 2.79 µM)	0.78 (≈ 2.79 µM)	1.56 (≈ 5.58 µM)		
CCCCCCCCCCCCCCCCN1Sc2ccccc2[S+]1[O-] (stereo not drawn)	> 100	> 100	> 100	> 100		
c1ccc2c(c1)SN(C1CC1)S2	25 (≈ 128 µM)	25 (≈ 128 µM)	50 (≈ 256 µM)	50 (≈ 256 µM)		
COCC(Cc1ccccc1)N1Sc2ccccc2[S+]1[O-] (stereo not drawn)	3.12 (≈ 9.77 µM)	3.12 (≈ 9.77 µM)	3.12 (≈ 9.77 µM)	3.12 (≈ 9.77 µM)		
[O-][S+](c1ccccc1)N(Cc1ccccc1)Sc1ccccc1 (stereo not drawn)	> 100	> 100	> 100	50 (≈ 147 µM)		
Cc1cccc2c1SN(Cc1ccccc1)[S+]2[O-] (stereo not drawn)	12.5 (≈ 45.4 µM)	12.5 (≈ 45.4 µM)	25 (≈ 90.8 µM)	25 (≈ 90.8 µM)		
[O-][S+]1c2ccccc2SN1Cc1ccc(F)c(F)c1 (stereo not drawn)	1.56 (≈ 5.25 µM)	1.56 (≈ 5.25 µM)	1.56 (≈ 5.25 µM)	3.12 (≈ 10.5 µM)		
[O-][S+]1c2ccccc2SN1C(c1ccccc1)c1ccccc1 (stereo not drawn)	6.25 (≈ 18.5 µM)	25 (≈ 74.1 µM)	12.5 (≈ 37 µM)	25 (≈ 74.1 µM)		
COc1cc(CN2Sc3ccccc3[S+]2[O-])cc(OC)c1OC (stereo not drawn)	12.5 (≈ 35.6 µM)	12.5 (≈ 35.6 µM)	12.5 (≈ 35.6 µM)	3.12 (≈ 8.88 µM)		
COc1ccc2c(c1)SN(Cc1ccccc1)[S+]2[O-] (stereo not drawn)	0.78 (≈ 2.68 µM)	0.78 (≈ 2.68 µM)	0.78 (≈ 2.68 µM)	3.12 (≈ 10.7 µM)		
CCC(CC)N1Sc2ccccc2[S+]1[O-] (stereo not drawn)	100 (≈ 414 µM)	100 (≈ 414 µM)	100 (≈ 414 µM)	50 (≈ 207 µM)		
